From ChEMBL document CHEMBL4842335, “Discovery of penipanoid C-inspired 2-(3,4,5-trimethoxybenzoyl)quinazolin-4(3H)-one derivatives as potential anticancer agents by inhibiting cell proliferation and inducing apoptosis in hepatocellular carcinoma cells” (Eur J Med Chem, 2021)
The source made the active and inactive calls. The calls are words filed in the database; no cut-off is given here.

Experiments:
HepG2 [1] = assay: Induction of apoptosis in human HepG2 cells assessed as live cells at 0.8 uM incubated for 48 hrs by Annexin V and dead cell assay kit (reference value: 93.90%); assay type: functional
Summary of the method: (§1)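 HepG2 cells were grown in DMEM and exposed to 0, 0.8, 1.6 or 3.2 µM test agent or DMSO vehicle for 48 h. Apoptosis was then read on a Muse cell analyzer using an Annexin V & Dead Cell kit, which separates live, early apoptotic, late apoptotic and dead populations. The figure legend gives n = 3 with SEM.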

HepG2 [2] = assay: Induction of cell cycle arrest in human HepG2 cells assessed as accumulation at S phase at 1.6 uM incubated for 48 hrs by flow cytometry (reference value: 28.23%); assay type: functional
Summary of the method: (§2)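 HepG2 treated 48 h with 0, 0.8 or 1.6 µM (DMSO control); phase distribution by flow cytometry using a cell cycle and apoptosis kit; mean with SD, n = 3.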

[3] = biological target: T1, Serine/threonine-protein kinase AKT (Homo sapiens) (UniProt P31751+Q9Y243+P31749); assay: Inhibition of Akt phosphorylation in human Bel-7402 cells incubated for 48 hrs by Western blot analysis; assay type: cell-based
T1 sequence (P31749 whole entry, looked up): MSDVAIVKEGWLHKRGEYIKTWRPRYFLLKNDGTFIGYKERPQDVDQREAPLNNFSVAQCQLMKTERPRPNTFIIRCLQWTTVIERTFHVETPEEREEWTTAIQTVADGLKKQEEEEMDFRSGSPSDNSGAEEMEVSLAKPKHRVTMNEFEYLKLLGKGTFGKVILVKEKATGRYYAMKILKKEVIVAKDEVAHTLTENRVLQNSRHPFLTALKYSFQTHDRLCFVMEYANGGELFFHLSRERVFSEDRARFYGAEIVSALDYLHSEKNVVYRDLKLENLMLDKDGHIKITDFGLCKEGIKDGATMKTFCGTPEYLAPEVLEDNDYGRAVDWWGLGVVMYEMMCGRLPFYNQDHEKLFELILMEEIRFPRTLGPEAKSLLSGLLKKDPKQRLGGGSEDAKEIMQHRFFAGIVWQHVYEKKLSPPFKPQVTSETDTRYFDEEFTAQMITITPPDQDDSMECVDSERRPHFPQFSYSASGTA
T1 sequence (P31751 whole entry, looked up): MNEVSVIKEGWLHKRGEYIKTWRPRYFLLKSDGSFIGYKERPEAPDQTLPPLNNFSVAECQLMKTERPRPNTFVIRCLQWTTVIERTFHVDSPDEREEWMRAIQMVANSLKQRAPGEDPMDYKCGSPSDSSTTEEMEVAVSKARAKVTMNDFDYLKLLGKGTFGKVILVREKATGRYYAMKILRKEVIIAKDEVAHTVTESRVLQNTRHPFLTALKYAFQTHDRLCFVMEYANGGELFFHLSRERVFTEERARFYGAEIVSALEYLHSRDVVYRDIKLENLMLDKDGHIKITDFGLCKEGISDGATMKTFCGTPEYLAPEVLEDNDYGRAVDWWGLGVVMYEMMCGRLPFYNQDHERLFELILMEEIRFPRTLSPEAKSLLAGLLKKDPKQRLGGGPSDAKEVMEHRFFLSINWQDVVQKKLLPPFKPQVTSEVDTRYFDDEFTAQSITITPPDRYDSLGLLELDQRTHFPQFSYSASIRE
T1 sequence (Q9Y243 whole entry, looked up): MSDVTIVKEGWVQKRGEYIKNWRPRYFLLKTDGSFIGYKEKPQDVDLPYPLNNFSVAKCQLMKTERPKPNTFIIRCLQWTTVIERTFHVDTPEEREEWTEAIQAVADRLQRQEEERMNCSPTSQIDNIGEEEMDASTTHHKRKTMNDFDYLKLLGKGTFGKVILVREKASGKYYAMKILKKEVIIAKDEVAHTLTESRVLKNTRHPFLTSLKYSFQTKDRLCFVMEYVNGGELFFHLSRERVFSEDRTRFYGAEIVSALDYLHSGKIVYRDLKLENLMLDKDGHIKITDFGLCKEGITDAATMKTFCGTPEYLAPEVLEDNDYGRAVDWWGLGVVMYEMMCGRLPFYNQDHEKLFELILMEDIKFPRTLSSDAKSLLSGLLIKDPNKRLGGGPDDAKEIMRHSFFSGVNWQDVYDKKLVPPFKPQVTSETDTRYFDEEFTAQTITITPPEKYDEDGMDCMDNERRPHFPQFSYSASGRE
Summary of the method: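 Bel-7402 exposed for 48 h to 0, 1.6 or 3.2 µM; cell extracts on 12.5% SDS-PAGE, transferred to PVDF, probed overnight at 4 °C with AKT, p-AKT, ERK1/2, p-ERK1/2 antibodies (1:1000), HRP secondary 1 h, chemiluminescent detection. Band levels normalised to control = 1; SD, n = 3.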

HepG2 [4] = assay: Antitumor activity against human HepG2 cells xenografted in BALB/c mouse assessed as tumor growth inhibition at 4 mg/kg, ip relative to control; assay type: functional; settings: read-out: TGI
Summary of the method: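 Female BALB/c nude mice (14–17 g) given HepG2 s.c. (1×10⁶/mouse); at 100–200 mm³ tumours, randomised to 3 groups of 5. Daily i.p. dosing at 4 or 8 mg/kg for 20 days; vehicle 15% N-methylpyrrolidone/25% Solutol HS-15/60% saline. Caliper volume twice weekly, TV = width² × length/2; inhibition from volume change versus vehicle group.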

Bel-7402 [5] = assay: Induction of cell cycle arrest in human Bel-7402 cells assessed as accumulation at S phase at 0.8 uM incubated for 48 hrs by flow cytometry (reference value: 28.48%); assay type: functional
Bel-7402 [6] = assay: Induction of cell cycle arrest in human Bel-7402 cells assessed as accumulation at G2/M phase at 0.8 uM incubated for 48 hrs by flow cytometry (reference value: 25.20%); assay type: functional
HepG2 [7] = assay: Induction of apoptosis in human HepG2 cells assessed as live cells at 1.6 uM incubated for 48 hrs by Annexin V and dead cell assay kit (reference value: 93.90%); assay type: functional; summary of the method: as §1
Bel-7402 [8] = assay: Induction of cell cycle arrest in human Bel-7402 cells assessed as accumulation at S phase at 3.2 uM incubated for 48 hrs by flow cytometry (reference value: 28.48%); assay type: functional
Bel-7402 [9] = assay: Induction of cell cycle arrest in human Bel-7402 cells assessed as accumulation at G2/M phase at 1.6 uM incubated for 48 hrs by flow cytometry (reference value: 25.20%); assay type: functional
Bel-7402 [10] = assay: Cytotoxicity against human Bel-7402 cells assessed as inhibition of proliferation incubated for 72 hrs by MTT assay; assay type: functional, cell-based; settings: Bel-7402, 72 h
Summary of the method: (§3)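 Cells plated at 3×10³/well, grown overnight in DMEM + 10% FBS, then exposed to compounds (DMSO stocks; 0.1% DMSO negative control) for 72 h at 37 °C. MTT (5 mg/mL in PBS, added at 10%) for 4 h, formazan dissolved in DMSO, A570 read. Inhibition = (Ac−As)/(Ac−Ab)×100; IC50 by calculator; ≥3 independent repeats.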

HepG2 [11] = assay: Cytotoxicity against human HepG2 cells assessed as inhibition of proliferation incubated for 72 hrs by MTT assay; assay type: functional, cell-based; settings: HepG2, 72 h; summary of the method: as §3
HepG2 [12] = assay: Cytotoxicity against human HepG2 cells assessed as inhibition rate at 2.5 uM incubated for 72 hrs by MTT assay relative to control; assay type: functional
Summary of the method: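 HepG2 exposed to each compound at 2.5 µM-range single concentration for 72 h at 37 °C after overnight attachment in DMEM + 10% FBS; 0.1% DMSO control. MTT 4 h, DMSO solubilisation, A570; inhibition rate = (Ac−As)/(Ac−Ab)×100.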

Bel-7402 [13] = assay: Induction of cell cycle arrest in human Bel-7402 cells assessed as accumulation at S phase at 1.6 uM incubated for 48 hrs by flow cytometry (reference value: 28.48%); assay type: functional
HepG2 [14] = assay: Induction of apoptosis in human HepG2 cells assessed as increase in cleaved PARP level at 1.6 to 3.2 uM after 48 hrs by Western blot analysis; settings: dose 1.6-3.2 µM
HepG2 [15] = assay: Induction of apoptosis in human HepG2 cells assessed as late apoptotic cells at 0.8 uM incubated for 48 hrs by Annexin V and dead cell assay kit (reference value: 1%); assay type: functional; summary of the method: as §1
HepG2 [16] = assay: Induction of cell cycle arrest in human HepG2 cells assessed as accumulation at S phase at 0.8 uM incubated for 48 hrs by flow cytometry (reference value: 28.23%); assay type: functional; summary of the method: as §2
[17] = biological target: T1, Serine/threonine-protein kinase AKT (Homo sapiens); assay: Inhibition of Akt phosphorylation in human HepG2 cells incubated for 48 hrs by Western blot analysis; assay type: cell-based; settings: dose 1.6-3.2 µM
Summary of the method: (§4)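 HepG2 treated 48 h with 0, 1.6 or 3.2 µM; lysates run on 12.5% SDS-PAGE, PVDF transfer, primary antibodies (AKT, p-AKT, ERK1/2, p-ERK1/2; 1:1000) overnight at 4 °C, HRP secondaries 1 h, chemiluminescence. Phosphorylation quantified relative to untreated control set to 1; SD, n = 3.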

Bel-7402 [18] = assay: Induction of cell cycle arrest in human Bel-7402 cells assessed as accumulation at G1 phase at 1.6 uM incubated for 48 hrs by flow cytometry (reference value: 46.32%); assay type: functional
HepG2 [19] = assay: Induction of apoptosis in human HepG2 cells assessed as early apoptotic cells at 3.2 uM incubated for 48 hrs by Annexin V and dead cell assay kit (reference value: 4.55%); assay type: functional; summary of the method: as §1
HepG2 [20] = assay: Induction of apoptosis in human HepG2 cells assessed as live cells at 3.2 uM incubated for 48 hrs by Annexin V and dead cell assay kit (reference value: 93.90%); assay type: functional; summary of the method: as §1
[21] = biological target: Mitogen-activated protein kinase; ERK1/ERK2 (Homo sapiens) (UniProt P27361+P28482); assay: Inhibition of ERK1/2 phosphorylation in human HepG2 cells incubated for 48 hrs by Western blot analysis; assay type: cell-based; summary of the method: as §4
Mitogen-activated protein kinase; ERK1/ERK2 (Homo sapiens), sequence (P27361 whole entry, looked up): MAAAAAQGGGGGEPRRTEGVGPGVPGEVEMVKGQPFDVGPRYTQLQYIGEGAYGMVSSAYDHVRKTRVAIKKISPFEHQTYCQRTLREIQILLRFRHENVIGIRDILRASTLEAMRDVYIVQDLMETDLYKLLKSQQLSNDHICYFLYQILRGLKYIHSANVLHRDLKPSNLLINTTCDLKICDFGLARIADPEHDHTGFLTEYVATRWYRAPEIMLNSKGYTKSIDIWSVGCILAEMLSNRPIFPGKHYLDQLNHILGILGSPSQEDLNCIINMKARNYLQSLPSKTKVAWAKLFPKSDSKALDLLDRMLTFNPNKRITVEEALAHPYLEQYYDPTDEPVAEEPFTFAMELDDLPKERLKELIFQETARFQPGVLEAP
Mitogen-activated protein kinase; ERK1/ERK2 (Homo sapiens), sequence (P28482 whole entry, looked up): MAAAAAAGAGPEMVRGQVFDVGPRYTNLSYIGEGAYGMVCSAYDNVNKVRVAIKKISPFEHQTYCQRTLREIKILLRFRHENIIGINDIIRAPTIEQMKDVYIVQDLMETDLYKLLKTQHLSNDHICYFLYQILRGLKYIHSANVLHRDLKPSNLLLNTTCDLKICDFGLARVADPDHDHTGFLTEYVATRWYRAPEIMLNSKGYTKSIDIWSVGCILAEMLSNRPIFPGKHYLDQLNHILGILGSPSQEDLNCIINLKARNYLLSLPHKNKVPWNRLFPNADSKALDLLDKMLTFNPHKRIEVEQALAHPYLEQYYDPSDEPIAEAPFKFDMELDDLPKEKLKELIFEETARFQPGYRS

HepG2 [22] = assay: Inhibition of colony formation in human HepG2 cells at 1.6 to 3.2 uM measured after 10 days by crystal violet staining based assay relative to control; assay type: functional, cell-based; settings: dose 1.6-3.2 µM, time 10.0 day
Summary of the method: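 1000 cells/well seeded, attached overnight in DMEM + 10% FBS, then grown 10 days at 37 °C, 5% CO₂ with 0, 0.2, 0.4, 0.8, 1.6 or 3.2 µM. Fixed in 4% paraformaldehyde 15 min, stained 0.1% crystal violet 30 min, colonies counted; formation rate relative to solvent control.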

HepG2 [23] = assay: Induction of apoptosis in human HepG2 cells assessed as dead cells at 1.6 uM incubated for 48 hrs by Annexin V and dead cell assay kit (reference value: 0.55%); assay type: functional; summary of the method: as §1

Structure (SMILES): COc1cc(C(=O)c2nc3ccccc3c(=O)[nH]2)cc(OC)c1OC
- Activity (HepG2 [1]): 91.75%
- Activity (HepG2 [2]): 35.65%
- inhibition [3]: Dose-Dependent Effect
- inhibition in vivo at 4 mg/kg (HepG2 [4]): 19.1%
- Activity (Bel-7402 [5]): 33.11%
- Activity (Bel-7402 [6]): 27.69%
- Activity (HepG2 [7]): 80.65%
- Activity (Bel-7402 [8]): 32.14%
- Activity (Bel-7402 [9]): 32.43%
- IC50 (Bel-7402 [10]): 1710 nM
- IC50 (HepG2 [11]): 1220 nM
- inhibition at 2.5 µM (HepG2 [12]): 73%
- Activity (Bel-7402 [13]): 34.5%
- Activity (HepG2 [14]): Active
- Activity (HepG2 [15]): 2%
- Activity (HepG2 [16]): 33.43%
- inhibition [17]: Dose-Dependent Effect
- Activity (Bel-7402 [18]): 33.07%
- Activity (HepG2 [19]): 22.1%
- Activity (HepG2 [20]): 53.2%
- inhibition [21]: Dose-Dependent Effect
- inhibition (HepG2 [22]): Active
- Activity (HepG2 [23]): 0.95%
